Compound activity from PubChem.
Only some compounds are listed: those with a hit (about 3.8% of all), similar ones and a draw of the others.
FGF22 binding = binders of human FGF22 protein, primary screen, FGF22 synaptogenesis inhibitor project, biophysical, thermal shift, single point; AID 651658, 2012; activity (Tm shift, normalised), % at 9.99 µM; hit rate 1.5% among 340,000; recombinant FGF22 thermal shift, SYPRO orange fluorescence; percent of sucrose octasulfate shift, DMSO zero;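 active = mean Tm shift, scaled 0 neutral to 100 positive control, at about 1.3% or above, every replicate too, limit read from the data; inconclusive = no clear call, values can overlap the other calls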
Target sequence (Q9HCT0 whole entry, looked up): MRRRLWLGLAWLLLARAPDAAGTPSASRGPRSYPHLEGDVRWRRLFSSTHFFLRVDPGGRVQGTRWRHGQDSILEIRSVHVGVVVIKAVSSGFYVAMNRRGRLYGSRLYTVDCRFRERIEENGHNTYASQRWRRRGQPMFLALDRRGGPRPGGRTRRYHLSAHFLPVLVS
DENV2 CPE = inhibitors of DENV2 cytopathic effect, primary screen, cell-based, plate reader, single concentration; DENV2-infected cells, cytopathic effect rescue; CPE inhibition, % at 9.99 µM; hit rate 1.7% among 350,000; AID 651640, 2012; in the data active = CPE inhibition above about 20%, passing the limit was not always enough; inconclusive = no clear call, values can overlap the other calls; tested in BHK-21 cells
SIRT5 inh = SIRT5 desuccinylase inhibitors, primary screen, biochemical, fluorescence imaging, single point, set 5; NAD-dependent protein deacylase sirtuin-5, mitochondrial (Homo sapiens), Q9NXA8; Purified SirT5, succinyl-peptide AMC, trypsin-coupled fluorescence; inhibition, % at 15 µM; hit rate 1.1% among 330,000; AID 652115, 2013; in the data active = inhibition above about 15%; inconclusive = no clear call, values can overlap the other calls
Target sequence (Q9NXA8 whole entry, looked up): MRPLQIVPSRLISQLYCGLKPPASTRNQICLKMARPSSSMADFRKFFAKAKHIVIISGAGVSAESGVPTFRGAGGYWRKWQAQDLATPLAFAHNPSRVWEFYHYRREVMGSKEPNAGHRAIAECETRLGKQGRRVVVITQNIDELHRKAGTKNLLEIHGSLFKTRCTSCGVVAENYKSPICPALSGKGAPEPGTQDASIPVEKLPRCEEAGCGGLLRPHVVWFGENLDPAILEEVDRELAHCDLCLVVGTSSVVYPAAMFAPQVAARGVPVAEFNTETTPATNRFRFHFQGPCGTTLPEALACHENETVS
FN deposit inh = inhibitors of fibronectin matrix deposition, primary screen, AH1F cells, Alexa488-fibronectin fluorescence, plate reader. AH1F fibroblasts, overnight. inhibition, % at 12.6 µM. hit rate 0.086% among 350,000. AID 743247, 2014;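 active = mean inhibition across replicates of 30% or more, regardless of how many single replicates reach that level; inconclusive = mean under 30% yet at least half of replicates reach 30%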
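Test system: AH1F fibroblast monolayer depositing Alexa488-labelled fibronectin into matrix. Input: 10000 cells per well. Technique: fluorescence, ex 485 nm, em 525 nm. Buffer or medium: DMEM plus 2% serum, read in PBS. Timing: 1 h cell adhesion before compound, then overnight fibronectin incubation. Compound: single dose, pinned. Read-out basis: inhibition from reduced deposited-fibronectin fluorescence.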
ARNT-TACC3 inh = disruptors of ARNT/TACC3 protein interaction, primary screen, biochemical, AlphaScreen, single concentration. Transforming acidic coiled-coil-containing protein 3 (Homo sapiens), Q9Y6A5. AlphaScreen His-ARNT PAS-B/GST-TACC3 binding, luminescence; TACC3 fragment carries E629A point mutation. inhibition, % at 9.99 µM. hit rate 0.66% among 390,000;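 active = mean inhibition of replicates at least 50% and at least half of replicates each reaching 50%; inconclusive = half or more replicates reach 50% but mean below 50%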
Xi reactivation = activators of inactive X chromosome reactivation, primary screen, imaging, XiGFP fibroblasts, GFP high-content imaging, set 2; XiGFP mouse fibroblasts, % GFP-positive cells imaging, 3 d; cells co-treated with 5-aza-dC sensitizer; scaled so ellipticine positive control = 100%; activation, % at 7.58 µM; hit rate 0.055% among 360,000; AID 743238, 2013;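 active = mean normalized replicate activation at least 10% and every replicate at or above 10%; inconclusive = only one of the two criteria met; inactive = mean below 10% and not all replicates reach 10%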
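System: 68-5-11 XiGFP fibroblast line; Timing: 3 days compound exposure; Compound dosing: one concentration, pinned; Benchmarks: positive control ellipticine, 6 µM final; Buffer or medium: DMEM containing 5-aza-dC.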
ARNT Alpha ctr-1 = AlphaScreen signal interference compounds, dose response, artefact control for ARNT-TACC3 interaction inhibitor project, biochemical, luminescence, cherry-pick; AC50, µM (series often up to 68 µM); hit rate 50% among 1,200; shares compounds with ARNT-TACC3 inh; AID 651705, 2012; His-ARNT PASB-GST AlphaScreen artifact counter-screen;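 active = every separate test run was called active for a drop in luminescence, with AC50 within twice the top valid dose, actives reach about 71 µM in these data; inconclusive = the separate test runs disagree in their calls; inactive = all runs inactive, including signal change in the wrong direction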
ARNT Alpha ctr-2 = AlphaScreen signal interference by compounds, dose response, artefact control for ARNT/TACC3 disruptor project, biochemical, dual-tagged ARNT, dry powder; AC50, µM; AID 720564, 2013; hit rate 70% among 45; Dual-tagged His-ARNT PASB-GST AlphaScreen artifact counter-screen; shares compounds with ARNT-TACC3 inh;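 active = luminescence drop, with half-maximal potency fitted within twice the sample's top valid dose, cut at about 70 µM in these data; inactive = the rest, including signal moving the wrong way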
A number is an active result; . = inactive; ? = inconclusive; / = no result given.

SMILES	FGF22 binding	DENV2 CPE	SIRT5 inh	FN deposit inh	ARNT-TACC3 inh	Xi reactivation	ARNT Alpha ctr-1	others
C[C@H]1CN([C@@H](C)CO)C(=O)c2ccccc2-c2ccccc2CO[C@H]1CN(C)Cc1ccc(Cl)c(Cl)c1	.	.	.	.	/	.	/
O=C(C[C@@H]1C[C@@H]2c3cc(NC(=O)CC4CC4)ccc3O[C@@H]2[C@H](CO)O1)NCC1CC1	.	.	.	.	.	.	/
c1ccc(-c2nnc(-c3ccccn3)nc2NCCCN2CCOCC2)cc1	/	/	/	/	/	/	1.1µM
C[C@H]1CN([C@@H](C)CO)C(=O)Cc2cc(NC(=O)Nc3ccccc3)ccc2O[C@@H]1CN(C)C(=O)NC1CCCCC1	.	?	.	.	.	.	/
Cc1ccc(N(C)S(=O)(=O)c2cccc(C(=O)Oc3ccc4c(C)cc(=O)oc4c3)c2)cc1	.	.	.	.	53	.	.
C[C@@H]1CN([C@H](C)CO)C(=O)c2cc(NC(=O)C3CCCCC3)ccc2O[C@@H]1CN(C)C	.	.	.	/	.	.	/
COc1cccc(CNc2nc(-c3ccccn3)nnc2-c2ccccc2)c1	/	/	/	/	/	/	1.6µM
CC(=O)N1CN(Cc2ccccn2)Cc2c1sc1c2CCCC1	/	/	/	/	71	/	.
Cc1ccc(-c2csc3ncnc(NS(=O)(=O)c4ccc(Cl)cc4)c23)cc1	.	.	.	.	.	.	/
O=C(CSc1ccc(-c2ccccn2)nn1)c1ccccc1	.	.	.	.	74.6	.	14.7µM
CO[C@H]1CN(C)C(=O)c2ccc(NC(=O)NC(C)C)cc2OC[C@H](C)N(C(=O)C2CCC2)C[C@H]1C	.	.	.	.	.	.	/
CCO/C=C1\C(=O)N(c2ccccc2)C(=O)c2ccccc21	/	/	/	/	.	/	/
COc1ccc(-c2cnc3c(c2)C(=O)N([C@H](C)CO)C[C@@H](C)[C@H](CN(C)Cc2cccnc2)O3)cc1	.	.	.	.	108	.	.
COc1cccc(-c2ccc3c(c2)O[C@H](CN(C)C(=O)C2CCOCC2)[C@H](C)CN([C@@H](C)CO)S3(=O)=O)c1	.	.	.	/	.	.	/
O=C(N[C@@H]1CC[C@H](CCn2cc(-c3ccccn3)nn2)O[C@@H]1CO)c1cccnc1	.	.	.	/	89.0	.	33.5µM
c1ccc(-c2csc(Nc3nc(-c4ccccn4)nnc3-c3ccccc3)n2)cc1	/	/	/	/	/	/	2.2µM
O=C(Cc1ccccc1)NC(c1ccco1)c1ccc2cccnc2c1O (configuration not stated)	/	/	/	/	/	/	/	ARNT Alpha ctr-2=8.7
O=C(C[C@@H]1CC[C@H](NC(=O)CN2CCOCC2)[C@H](CO)O1)NCCc1ccncc1	.	.	.	.	57	.	.
CCOC(=O)/C(=N/Nc1ccccc1OC)N1CCCc2ccccc21	.	.	.	.	33.9	.	44.2µM
COc1ccc(/C=N/NC(=O)c2cc[n+]([O-])cc2)cc1OC	/	/	/	/	.	/	/
O=C(Nc1nc(-c2ccccn2)cs1)c1ccc(S(=O)(=O)N2CCOCC2)cc1	/	/	/	/	/	/	/	ARNT Alpha ctr-2=6.5
CCC(=O)N1C[C@@H](C)[C@@H](OC)CN(C)C(=O)c2cc(NC(=O)NC3CCCC3)ccc2OC[C@@H]1C	/	/	/	.	/	.	/
COc1cccc(CNC(=O)CSc2ccc(-c3ccccn3)nn2)c1	.	.	.	.	66.3	.	60.8µM
N#CC1=C(N)Oc2n[nH]c(-c3ccccn3)c2C1c1c(F)cccc1Cl (configuration not stated)	/	/	/	/	55	/	.
CN1C(=O)c2cc(NC(=O)c3cccc(F)c3)ccc2OC[C@@H]2O[C@@H](CC(=O)NC3CCC3)CC[C@@H]21	.	.	/	.	.	.	/
SMILES	FGF22 binding	DENV2 CPE	SIRT5 inh	FN deposit inh	ARNT-TACC3 inh	Xi reactivation	ARNT Alpha ctr-1	others
CC(C)C(=O)NC(c1ccco1)c1ccc2cccnc2c1O (configuration not stated)	/	/	/	/	53	/	29µM	ARNT Alpha ctr-2=9.4
C[C@@H]1CCCCO[C@@H](CN(C)C(=O)Nc2ccc(F)cc2)[C@H](C)CN([C@H](C)CO)C(=O)c2cc(NS(C)(=O)=O)ccc2O1	.	.	.	/	.	.	/
N/C(=N\OC(=O)COc1ccc(Br)cc1Cl)c1ccncc1	.	.	.	.	.	.	/
O=C(NCc1ccccc1)c1ccc(/C=N/O)nc1	/	/	/	.	.	/	/
C[C@@H](Nc1nc(-c2ccccn2)nnc1-c1ccccc1)c1ccccc1	/	/	/	/	/	/	2.4µM
c1c[nH]c(CN2CCN(Cc3ncc[nH]3)CC2)n1	.	.	.	.	52.7	.	.
C[C@@H]1CN([C@H](C)CO)C(=O)Cc2cc(NC(=O)Nc3cccc4ccccc34)ccc2O[C@@H]1CN(C)Cc1ccccc1	.	.	.	/	.	.	/
O=C(NN=C1CCCC1)c1ccc(O)cc1O	.	.	.	.	48	.	.
COc1cc(CNCc2ccccn2)ccc1OCc1cccc(Cl)c1	.	/	.	/	53	/	.
CSCCC(=O)Nc1nc(-c2ccccn2)cs1	.	.	.	/	57.8	.	71.4µM
Cc1noc(C)c1NC(=O)N(C)C[C@@H]1OCc2ccccc2-c2c(n(C)c3ccccc23)C(=O)N([C@@H](C)CO)C[C@@H]1C	.	.	.	.	.	.	/
O=C(Nc1nc(-c2ccccc2)cs1)c1cc(-c2ccccc2)on1	/	/	/	/	/	/	.
COCC(=O)Nc1ccc2c(c1)OC[C@@H](C)N(Cc1ccccc1OC)C[C@@H](C)[C@@H](OC)CN(C)C2=O	/	/	/	.	/	.	/
CCCC(=O)Nc1ccc2c(c1)C(=O)N(C)[C@@H]1CC[C@@H](CC(=O)N3CCc4ccccc4C3)O[C@@H]1CO2	.	.	/	.	.	.	/
CC(C)NC(=O)N(C)C[C@@H]1Oc2ccc(NS(=O)(=O)c3cn(C)cn3)cc2C(=O)N([C@@H](C)CO)C[C@H]1C	.	.	.	.	.	.	/
C[C@H]1CCCCO[C@@H](CN(C)CC2CC2)[C@@H](C)CN([C@@H](C)CO)C(=O)c2cc(NC(=O)c3ccccc3)ccc2O1	.	.	.	.	.	.	/
CCc1nnc(NC(=O)c2ccc(OC)cc2OC)s1	/	/	/	/	.	/	/
